According to publication PMC7315603 (ACS Omega, 2020):
Converted amounts (≈) assume the structure as drawn. “And” between values parts separate entries of the source, which are not always exact repeats. Equal entries are not always repeated. Where two headings read alike, the source gives them in different places. Where a SMILES comes first, the peptide text is derived from it. [ ]: non-standard residue; d: D form. dPhe(4-Cl) = N[C@H](Cc1ccc(Cl)cc1)C(=O)O; aIle = CC[C@@H](C)[C@H](N)C(=O)O; dPhLac = O=C(O)[C@H](O)Cc1ccccc1; Sar = CNCC(=O)O

Columns and labels:
P. falciparum strain 3D7 [1] = test: microbe, parasite or virus in culture; settings: Plasmodium falciparum, 3D7, read-out: IC50 (P. falciparum 3D7)
Mycobacterium vaccae = test: MIC against Mycobacterium vaccae, microplate alamar blue broth dilution assay; assay type: cell-based
human serum albumin = human serum albumin (Homo sapiens, UniProt P02768); test: Human serum albumin binding; assay type: in vitro ADME
Chain of human serum albumin (P02768 25-609): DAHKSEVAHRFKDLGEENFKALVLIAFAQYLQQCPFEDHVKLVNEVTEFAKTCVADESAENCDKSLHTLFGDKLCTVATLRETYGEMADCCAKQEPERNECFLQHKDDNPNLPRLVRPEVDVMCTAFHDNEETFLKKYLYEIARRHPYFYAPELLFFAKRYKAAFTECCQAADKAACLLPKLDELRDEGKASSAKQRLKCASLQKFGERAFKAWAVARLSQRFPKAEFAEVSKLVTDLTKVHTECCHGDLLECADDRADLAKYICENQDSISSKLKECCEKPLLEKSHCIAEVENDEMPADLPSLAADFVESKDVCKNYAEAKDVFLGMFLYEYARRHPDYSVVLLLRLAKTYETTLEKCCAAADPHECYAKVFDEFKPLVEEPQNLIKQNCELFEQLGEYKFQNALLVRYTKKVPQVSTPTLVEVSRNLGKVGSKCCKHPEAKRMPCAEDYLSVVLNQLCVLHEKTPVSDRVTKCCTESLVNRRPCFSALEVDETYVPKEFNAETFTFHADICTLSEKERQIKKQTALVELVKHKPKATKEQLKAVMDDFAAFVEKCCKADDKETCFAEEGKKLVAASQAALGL

[2] = Intrinsic microsomal clearance, human liver microsomes; assay type: in vitro ADME; settings: for intrinsic microsomal clearance (Clint), human: human liver microsomes
[3] = Intrinsic microsomal clearance, mouse liver microsomes; assay type: in vitro ADME; settings: for intrinsic microsomal clearance (Clint), mouse: mouse liver microsomes
[4] = Plasma stability, human plasma; assay type: in vitro ADME; settings: 2 h incubation at 37 °C
Procedure, shortened: (§1)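 Test compound incubated in human or mouse plasma for 2 h at 37 °C. The amount of compound remaining afterward was quantified and reported as percent remaining.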

[5] = Plasma stability, mouse plasma; assay type: in vitro ADME
Procedure, shortened: as §1

[6] = Kinetic aqueous solubility; assay type: physicochemical
M. tuberculosis H37Rv = settings: drug-susceptible Mtb H37Rv; 6 days + 48 h resazurin
P. falciparum strain 3D7 [7] = settings: strain 3D7, 3 h
M. tuberculosis H37Ra = settings: natural product; cited from earlier work
Plasmodium falciparum = settings: natural product; cited from earlier work

| Molecule | % human serum albumin binding (%HSA) (human serum albumin) | intrinsic microsomal clearance (Clint), human [2] | intrinsic microsomal clearance (Clint), mouse [3] | remaining at 2 h [5] [%] | solubility kinetic [6] [µg/mL] | IC50 [µM] | IC50 (P. falciparum strain 3D7 [7]) [µM] | other results |
| --- | --- | --- | --- | --- | --- | --- | --- | --- |
| CCN(CC)CCCC(C)Nc1ccnc2cc(Cl)ccc12 (centres unmarked) [CQ, chloroquine] | – | – | – | – | – | – | – | IC50 (P. falciparum strain 3D7 [1]): 0.005 µM |
| CC[C@@H](C)[C@@H]1NC(=O)[C@@H](Cc2ccccc2)OC(=O)CN(C)C(=O)[C@H]([C@H](C)CC)NC(=O)[C@@H](Cc2ccccc2)OC(=O)CN(C)C1=O [Compound 9] (cyclo([Sar][dPhLac][aIle][Sar][dPhLac][aIle])) | 88% | 46.53 mL/(min g) tissue | 38.3 mL/(min g) tissue | 18 | > 180 | > 100 | 2.3 | MIC (M. vaccae) (Mycobacterium vaccae): 18.8 µM (≈ 12.5 µg/mL); stability in human microsomes (in words) [2]: moderate stability; stability in mouse microsomes (in words) [3]: low stability; plasma stability (% remaining), human plasma [4]: 103%; MIC (Mtb H37Rv) (M. tuberculosis H37Rv): > 80 µM |
| CC(C)C[C@@H]1NC(=O)[C@@H](Cc2ccccc2)OC(=O)CN(C)C(=O)[C@H](CC(C)C)NC(=O)[C@@H](Cc2ccccc2)OC(=O)CN(C)C1=O [Compound 10] (cyclo(L[Sar][dPhLac]L[Sar][dPhLac])) | – | – | – | – | > 180 | – | – | – |
| CC(C)[C@@H]1NC(=O)[C@@H](Cc2ccccc2)OC(=O)CN(C)C(=O)[C@H](C(C)C)NC(=O)[C@@H](Cc2ccccc2)OC(=O)CN(C)C1=O [Compound 11] (cyclo([Sar][dPhLac]V[Sar][dPhLac]V)) | – | – | – | – | 80 (≈ 126 µM) | > 100 | 7.5 | – |
| CN1CC(=O)O[C@H](Cc2ccccc2)C(=O)NCC(=O)N(C)CC(=O)O[C@H](Cc2ccccc2)C(=O)NCC1=O [Compound 12] (cyclo(G[Sar][dPhLac]G[Sar][dPhLac])) | 54.7% | 34.00 mL/(min g) tissue | 52.00 mL/(min g) tissue | 0 | 81 (≈ 147 µM) | > 100 | 20.1 | – |
| CC[C@H](C)[C@@H]1NC(=O)[C@@H](Cc2ccccc2)OC(=O)CNC(=O)[C@H]([C@@H](C)CC)NC(=O)[C@@H](Cc2ccccc2)OC(=O)CNC1=O [Compound 13] (cyclo(G[dPhLac]IG[dPhLac]I)) | 91.02% | 32.80 mL/(min g) tissue | 65.90 mL/(min g) tissue | 0 | 6 (≈ 9.42 µM) | > 100 | 13.8 | – |
| CC(C)[C@@H]1NC(=O)[C@@H](Cc2ccccc2)NC(=O)CN(C)C(=O)[C@H](C(C)C)NC(=O)[C@@H](Cc2ccccc2)NC(=O)CN(C)C1=O [Compound 15] (cyclo([Sar][dF]V[Sar][dF]V)) | – | 3.60 mL/(min g) tissue | 7.52 mL/(min g) tissue | – | – | > 100 | 7.7 | – |
| CC[C@@H](C)[C@@H]1NC(=O)[C@@H](Cc2ccccc2)NC(=O)CN(C)C(=O)[C@H]([C@H](C)CC)NC(=O)[C@@H](Cc2ccccc2)NC(=O)CN(C)C1=O [Compound 16] (cyclo([Sar][dF][aIle][Sar][dF][aIle])) | – | 18.90 mL/(min g) tissue | 47.71 mL/(min g) tissue | – | – | > 100 | 2.2 | – |
| CC[C@@H](C)[C@@H]1NC(=O)[C@@H](Cc2ccc(Cl)cc2)NC(=O)CN(C)C(=O)[C@H]([C@H](C)CC)NC(=O)[C@@H](Cc2ccc(Cl)cc2)NC(=O)CN(C)C1=O [Compound 17] (cyclo([Sar][dPhe(4-Cl)][aIle][Sar][dPhe(4-Cl)][aIle])) | 95% and 95.24% | – | – | – | 34 (≈ 46.5 µM) | 26 | 1.8 | – |
| CC[C@@H](C)[C@@H]1NC(=O)[C@@H](Cc2ccc(OC)cc2)NC(=O)CN(C)C(=O)[C@H]([C@H](C)CC)NC(=O)[C@@H](Cc2ccc(OC)cc2)NC(=O)CN(C)C1=O [Compound 18] (cyclo([Sar][dY](Me)[aIle][Sar][dY](Me)[aIle])) | 77.2% | 8.18 mL/(min g) tissue | 13.25 mL/(min g) tissue | – | 124 (≈ 172 µM) | > 100 | 4.1 | – |
| CC[C@@H](C)[C@@H]1NC(=O)[C@@H](CC(C)C)NC(=O)CN(C)C(=O)[C@H]([C@H](C)CC)NC(=O)[C@@H](CC(C)C)NC(=O)CN(C)C1=O [Compound 19] (cyclo([dL][aIle][Sar][dL][aIle][Sar])) | 37% and 37.15% | 6.07 mL/(min g) tissue | 5.79 mL/(min g) tissue | 88 | ≥ 184 | – | – | – |
| hirsutellide A | – | – | – | – | – | – | – | MIC (M. tuberculosis H37Ra) (M. tuberculosis H37Ra): 6 to 12 µg/mL; IC50 (Plasmodium falciparum) (Plasmodium falciparum): 2.8 µg/mL |
